Measured values as given in ChEMBL document CHEMBL1140801, “Potency and selectivity of P2/P3-modified inhibitors of cysteine proteases from trypanosomes” (Bioorg Med Chem Lett, 2008).

What was measured:
Trypanosoma brucei [1] = assay: Ratio of Kinact to Ki of Trypanosoma brucei cathepsin B
Method in brief: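 TbCatB at 40 nM was added to inhibitor dilutions (10–0.1 μM) containing 10 μM Z-Phe-Arg-AMC in buffer A. Progress curves were run for 300 s at room temperature. For hyperbolic k_obs dependence, k_inact and K_i were fitted by nonlinear regression to a two-step irreversible inhibition equation, with an [S]/K_m correction.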

[2] = target: Cruzipain (Trypanosoma cruzi) (UniProt P25779); assay: (§1) Inhibition of Trypanosoma cruzi cruzain
Method in brief: (§2)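 Cruzain at 2 nM was added to inhibitor dilutions (10 to 0.01 μM) containing 10 μM Z-Phe-Arg-AMC in buffer A. Progress curves were run for 150 s at room temperature. k_ass came from linear regression when k_obs was linear in [I]. If saturating, k_inact and K_i came from nonlinear fitting to a two-step irreversible inhibition model.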

Cruzipain = Cruzipain (Trypanosoma cruzi, UniProt P25779); assay: as §1; method in brief: as §2
Trypanosoma brucei [3] = assay: (§3) Inhibition of Trypanosoma brucei rhodesain
Method in brief: (§4)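 Rhodesain at 2 nM was added to inhibitor dilutions (10 to 0.01 μM) containing 10 μM Z-Phe-Arg-AMC in buffer A. Progress curves were run for 300 s at room temperature. Linear k_obs versus [I] gave k_ass by linear regression. Hyperbolic dependence gave k_inact and K_i by nonlinear fit to a two-step irreversible mechanism.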

[4] = as §3; method in brief: as §4
[5] = target: Cruzipain (Trypanosoma cruzi) (UniProt P25779); assay: Ratio of Kinact to ki of Trypanosoma cruzi cruzain; method in brief: as §2
Trypanosoma brucei [6] = assay: Ratio of Kinact to Ki of Trypanosoma brucei rhodesain; method in brief: as §4
Trypanosoma cruzi = assay: Antiparasitic activity against Trypanosoma cruzi in J774 macrophage; assay type: functional
Method in brief: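 T. cruzi-infected J774 macrophages exposed to compound at 10 μM; read-out is how many days the macrophages survive, with macrophage toxicity also scored. Untreated infected cultures serve as control.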

J774 = assay: Cytotoxicity against mouse J774 macrophage; assay type: cell-based
Method in brief: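 J774 macrophages infected with T. cruzi were treated with compound at 10 μM. Macrophage toxicity was scored yes/no alongside macrophage survival in days.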

Cruzipain, sequence (P25779 whole entry): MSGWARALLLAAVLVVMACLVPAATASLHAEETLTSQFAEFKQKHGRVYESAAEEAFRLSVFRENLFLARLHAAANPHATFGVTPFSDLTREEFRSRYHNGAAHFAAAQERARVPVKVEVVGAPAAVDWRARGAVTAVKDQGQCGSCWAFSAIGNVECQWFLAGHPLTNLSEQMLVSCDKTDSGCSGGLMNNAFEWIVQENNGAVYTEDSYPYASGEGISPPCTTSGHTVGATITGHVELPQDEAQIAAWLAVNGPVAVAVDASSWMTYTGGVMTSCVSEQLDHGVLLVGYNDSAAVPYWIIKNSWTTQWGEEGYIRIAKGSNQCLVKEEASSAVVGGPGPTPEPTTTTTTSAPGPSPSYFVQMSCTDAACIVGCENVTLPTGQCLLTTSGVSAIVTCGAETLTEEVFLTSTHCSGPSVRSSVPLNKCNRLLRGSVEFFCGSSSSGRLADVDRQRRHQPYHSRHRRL
Cruzipain (Trypanosoma cruzi), sequence (P25779 123-467 limits assumed): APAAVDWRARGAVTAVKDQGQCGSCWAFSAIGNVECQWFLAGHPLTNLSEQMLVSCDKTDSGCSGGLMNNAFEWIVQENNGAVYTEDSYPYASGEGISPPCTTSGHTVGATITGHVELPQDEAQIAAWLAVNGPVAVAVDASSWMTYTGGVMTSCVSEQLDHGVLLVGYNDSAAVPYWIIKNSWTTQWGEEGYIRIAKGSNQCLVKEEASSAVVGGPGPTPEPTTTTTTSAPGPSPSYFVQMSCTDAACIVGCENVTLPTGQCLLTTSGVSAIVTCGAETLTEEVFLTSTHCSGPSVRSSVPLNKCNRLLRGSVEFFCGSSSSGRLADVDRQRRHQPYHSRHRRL

| Ka (Trypanosoma brucei [1]) [M⁻¹ s⁻¹] | Kinact [2] [s⁻¹] | Ki (Cruzipain) [nM] | Kinact (Trypanosoma brucei [3]) [s⁻¹] | Ki [4] [nM] | Ratio [5] [M⁻¹ s⁻¹] | Ratio (Trypanosoma brucei [6]) [M⁻¹ s⁻¹] | Ka [5] [M⁻¹ s⁻¹] | Structure (SMILES) | Survival (Trypanosoma cruzi) [days] | Activity (J774) | Ka (Trypanosoma brucei [6]) [M⁻¹ s⁻¹] | Ratio (Trypanosoma brucei [1]) [M⁻¹ s⁻¹] |
| --- | --- | --- | --- | --- | --- | --- | --- | --- | --- | --- | --- | --- |
| 100 | 0.01 | 280 | 0.04 | 230 | 36000 | 173000 | – | Cc1cccc(C[C@H](NC(=O)c2ccccn2)C(=O)N[C@H](/C=C/S(=O)(=O)c2ccccc2)CCc2ccccc2)c1 | – | – | – | – |
| 60 | 0.027 | 1700 | 0.29 | 880 | 16000 | 327000 | – | Cc1ccc(C[C@H](NC(=O)c2ccccn2)C(=O)N[C@H](/C=C/S(=O)(=O)c2ccccc2)CCc2ccccc2)cc1 | – | – | – | – |
| – | – | – | 0.11 | 120 | – | 852000 | 440000 | Cc1ccc(C[C@H](NC(=O)N2CCN(C)CC2)C(=O)N[C@H](/C=C/S(=O)(=O)c2ccccc2)CCc2ccccc2)cc1 | – | – | – | 10000 |
| 650 | 0.001 | 71 | 0.0093 | 37 | 14000 | 252000 | – | Cc1cccc(C[C@H](NC(=O)c2ccc3c(c2)OCCO3)C(=O)N[C@H](/C=C/S(=O)(=O)c2ccccc2)CCc2ccccc2)c1 | – | – | – | – |
| – | 0.0049 | 45 | 0.014 | 33 | 109000 | 420000 | – | Cc1ccc(C[C@H](NC(=O)c2ccc(C(F)(F)F)cc2)C(=O)N[C@H](/C=C/S(=O)(=O)c2ccccc2)CCc2ccccc2)cc1 | – | – | – | – |
| – | 0.012 | 350 | 0.011 | 30 | 34000 | 366000 | – | Cc1ccc(C[C@H](NC(=O)c2cc(F)cc(F)c2)C(=O)N[C@H](/C=C/S(=O)(=O)c2ccccc2)CCc2ccccc2)cc1 | – | – | – | – |
| 500 | 0.00047 | 150 | 0.0017 | 280 | 3100 | 6000 | – | O=C(N[C@@H](Cc1cccc(C(F)(F)F)c1)C(=O)N[C@H](/C=C/S(=O)(=O)c1ccccc1)CCc1ccccc1)c1ccccn1 | – | – | – | – |
| 800 | 0.16 | 3600 | – | – | 45000 | – | – | CN1CCN(C(=O)N[C@@H](Cc2cccnc2)C(=O)N[C@H](/C=C/S(=O)(=O)c2ccccc2)CCc2ccccc2)CC1 | – | – | 55000 | – |
| 600 | 0.006 | 19 | 0.031 | 20 | 311000 | 1.57e+06 | – | Cc1ccc(C[C@H](NC(=O)c2ccc3c(c2)OCCO3)C(=O)N[C@H](/C=C/S(=O)(=O)c2ccccc2)CCc2ccccc2)cc1 | – | – | – | – |
| 540 | 0.0056 | 80 | 0.019 | 85 | 70000 | 223000 | – | O=C(N[C@@H](Cc1ccccc1)C(=O)N[C@H](/C=C/S(=O)(=O)c1ccccc1)CCc1ccccc1)c1ccc2c(c1)OCCO2 | – | – | – | – |

| Structure (SMILES) | Ka (Trypanosoma brucei [1]) [M⁻¹ s⁻¹] | Kinact [2] [s⁻¹] | Ki (Cruzipain) [nM] | Kinact (Trypanosoma brucei [3]) [s⁻¹] | Ki [4] [nM] | Ratio [5] [M⁻¹ s⁻¹] | Ratio (Trypanosoma brucei [6]) [M⁻¹ s⁻¹] | Ka [5] [M⁻¹ s⁻¹] | Survival (Trypanosoma cruzi) [days] | Activity (J774) | Ka (Trypanosoma brucei [6]) [M⁻¹ s⁻¹] | Ratio (Trypanosoma brucei [1]) [M⁻¹ s⁻¹] |
| --- | --- | --- | --- | --- | --- | --- | --- | --- | --- | --- | --- | --- |
| CN1CCN(C(=O)N[C@@H](Cc2cccc(C(F)(F)F)c2)C(=O)N[C@H](/C=C/S(=O)(=O)c2ccccc2)CCc2ccccc2)CC1 | 400 | 0.009 | 170 | – | – | 53000 | – | – | 42 | Toxic | 81000 | – |
| O=C(N[C@@H](Cc1ccccc1)C(=O)N[C@H](/C=C/S(=O)(=O)c1ccccc1)CCc1ccccc1)c1cc(F)cc(F)c1 | – | 0.31 | 980 | 0.021 | 66 | 31000 | 317000 | – | 12 | Toxic | – | – |
| Cc1cccc(C[C@H](NC(=O)c2cc(F)cc(F)c2)C(=O)N[C@H](/C=C/S(=O)(=O)c2ccccc2)CCc2ccccc2)c1 | – | 0.0052 | 50 | 0.023 | – | 105000 | 456000 | – | 12 | Toxic | – | 16000 |
| O=C(N[C@@H](Cc1ccccc1)C(=O)N[C@H](/C=C/S(=O)(=O)c1ccccc1)CCc1ccccc1)c1ccccn1 | 70 | 0.03 | 250 | 0.14 | 910 | 120000 | 150000 | – | 42 | Non-toxic | – | – |
| O=C(N[C@@H](Cc1ccccc1)C(=O)N[C@H](/C=C/S(=O)(=O)c1ccccc1)CCc1ccccc1)c1ccc(C(F)(F)F)cc1 | < 5 | 0.0097 | 97 | 0.009 | 87 | 100000 | 104000 | – | 8 | Non-toxic | – | – |
| Cc1cccc(C[C@H](NC(=O)N2CCN(C)CC2)C(=O)N[C@H](/C=C/S(=O)(=O)c2ccccc2)CCc2ccccc2)c1 | – | 0.86 | 3300 | 0.088 | 170 | 257000 | 517000 | – | 42 | Non-toxic | – | 19000 |
| Cc1cccc(C[C@H](NC(=O)c2ccc(C(F)(F)F)cc2)C(=O)N[C@H](/C=C/S(=O)(=O)c2ccccc2)CCc2ccccc2)c1 | – | 0.0035 | 92 | 0.005 | 43 | 38000 | 116000 | – | 8 | Toxic | – | – |
| CN1CCN(C(=O)N[C@@H](Cc2ccccc2)C(=O)N[C@H](/C=C/S(=O)(=O)c2ccccc2)CCc2ccccc2)CC1 [K-777] | 1000 | – | – | – | 270 | – | – | – | 42 | Non-toxic | – | – |
| O=C(N[C@@H](Cc1cccc(C(F)(F)F)c1)C(=O)N[C@H](/C=C/S(=O)(=O)c1ccccc1)CCc1ccccc1)c1cc(F)cc(F)c1 | – | – | – | 0.0017 | 33 | – | 52000 | – | 23 | Non-toxic | – | – |
